# Calls of active or inactive are those of the source. The rule behind the calls is not given here.
# Tests used:
# [1] = Cytotoxicity against human 293T cells assessed as cell viability after 24 hrs by MTT assay; type: cell-based, HEK-293T; conditions: human, hek-293t
# Procedure, shortened: (§1)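 MTT viability assay. Cells were seeded at 1 × 10^4 cells/well in complete medium and grown 24 h. Medium was replaced with fresh medium containing peptide over a concentration series and incubated 24 h. MTT (5 mg/mL) was added for 4 h, formazan was dissolved in DMSO, and A490 was read. IC50 was derived from mean ± SD of three independent experiments.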
# [2] = Hemolytic activity in mouse RBC at 0.39 to 50 uM after 1 hr; type: ADME, cell-based; conditions: erythrocyte
# Procedure, shortened: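 Heparinized fresh mouse blood: RBCs were washed three times in 0.9% saline and diluted to 4.0 × 10^8 cells/mL. Peptides at various concentrations were incubated with the RBCs 1 h at 37 °C. After centrifugation at 1000 rpm for 10 min, supernatant absorbance was read at 540 nm, with 1% Triton X-100 set as 100% hemolysis.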
# HeLa [3] = assay: Cytotoxicity against human HeLa cells assessed as cell viability after 24 hrs by MTT assay; type: functional, cell-based; procedure, shortened: as §1
# [4] = Cytotoxicity against HLF assessed as cell viability after 24 hrs by MTT assay; set-up: species or system Homo sapiens; conditions: human, hlf; procedure, shortened: as §1
# MCF7 = assay: Cytotoxicity against human MCF7 cells assessed as cell viability after 24 hrs by MTT assay; type: functional, cell-based; procedure, shortened: as §1
# HUVEC = assay: Cytotoxicity against HUVEC assessed as cell viability after 24 hrs by MTT assay; type: cell-based, Homo sapiens; conditions: human, huvec; procedure, shortened: as §1
# A549 = assay: Cytotoxicity against human A549 cells assessed as cell viability after 24 hrs by MTT assay; type: functional, cell-based; procedure, shortened: as §1
# HeLa [5] = assay: Drug uptake in human HeLa cells at 5 uM after 15 mins using iridium dye labeled compound by confocal microscopic method; type: ADME, cell-based; conditions: 0.25 h
# Procedure, shortened: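 Peptides were labelled at the N-terminal His with [Ir(ppy)2(H2O)2]OTf: 200 μM each, mixed 1:1 in PBS, 2 h at 37 °C in the dark. HeLa cells (1 × 10^5 per dish, grown 24 h) were exposed to 5 μM labelled peptide. Live-cell confocal images were taken at 0, 5 and 15 min (excitation 403 nm, emission 500–560 nm).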
Molecule,Activity [1],Activity [2],IC50 (HeLa [3]),Activity [4],Activity (MCF7),Activity (HUVEC),Activity (A549),Drug uptake (HeLa [5])
H-HGGKLLKLLKKLLKLLK-NH2,Toxic,Toxic,3.3 µM,Toxic,Active,Toxic,Active,
CC(C)C[C@@H](NC(=O)[C@@H](CCCNC(=N)N)NC(=O)[C@@H](CC(C)C)NC(=O)[C@@H](CC(C)C)NC(=O)[C@@H](CCCNC(=N)N)NC(=O)[C@@H](CCCNC(=N)N)NC(=O)[C@@H](CC(C)C)NC(=O)[C@@H](CCCNC(=N)N)NC(=O)[C@@H](CC(C)C)NC(=O)[C@@H](CC(C)C)NC(=O)[C@@H](CCCNC(=N)N)NC(=O)[C@@H](CC(C)C)NC(=O)[C@@H](CC(C)C)NC(=O)[C@@H](CCCNC(=N)N)NC(=O)CNC(=O)CNC(=O)[C@H](N)Cc1cnc[nH]1)C(N)=O,,,4.1 µM,,,,,Active
